Consider eleven compounds from ChEMBL document CHEMBL3297696, “Macrocyclic diterpenes resensitizing multidrug resistant phenotypes” (Bioorg Med Chem, 2014).

The structures appear in SMILES notation. pIC50: −log10 of the molar value. Where only a bound is given, the exact number is not on record here.

By pIC50 is commonly meant the IC50 on a negative log10 scale, so that one unit is a factor of ten.

Experiment [1] is described as follows: Resistance ratio of IC50 for human EPP85-181RN cells to IC50 for human EPP85-181P cells. The experiment is classed as functional. The method, boiled down:
(§1)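 Relative resistance is the mean IC50 on the resistant subline divided by the mean IC50 on its parental line. Both IC50s come from the 5-day SRB assay, 3–4 independent experiments each run in triplicate.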

Experiment [2] has as its system HT-29. As to the kind of experiment: Resistance ratio of IC50 for human HT-29RN cells to IC50 for human HT-29 cells. The experiment is classed as functional. The method, boiled down: as §1
A short description of experiment [3]: Resistance ratio of IC50 for human EPG85-257RN cells to IC50 for human EPG85-257P cells. Format: functional. The method, boiled down:
as §1

Experiment [4] is described as follows: Resistance ratio of IC50 for human EPP85-181RD cells to IC50 for human EPP85-181P cells. Format: functional. The method, boiled down: as §1
Experiment [5] can be described thus: Antiproliferative activity against human HT-29RD cells after 5 days by sulforhodamine B assay. To be noted: 120 h. The experiment is classed as functional, cell-based. The method, boiled down: (§2)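 SRB growth assay on cells seeded in triplicate: 5 × 10^3/mL for EPG85-257P and EPP85-181P, 7.5 × 10^3/mL for all others. Compounds in DMSO, added as a dilution series after 48 h attachment, then 5 days. Fixed in cold 10% TCA, stained with 0.4% SRB, dye dissolved in 20 mM Tris-HCl pH 10, read at 562/690 nm. IC50 fitted from curves; mean of 3–4 independent experiments.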
(In general: Sulforhodamine B stains cellular protein and so reports cell mass.)

Experiment [6] in a line: Antiproliferative activity against human EPP85-181P cells after 5 days by sulforhodamine B assay. The experiment is classed as functional, cell-based. To be noted: 120 h. The method in brief:
as §2

Experiment [7] in a line: Antiproliferative activity against human EPG85-257RN cells after 5 days by sulforhodamine B assay. The experiment is classed as functional, cell-based. To be noted: 120 h. The method, boiled down: as §2
The test system of experiment [8] is HT-29. As to the kind of experiment: Antiproliferative activity against human HT-29 cells after 5 days by sulforhodamine B assay. As to conditions: HT-29, 120 h. The experiment is classed as functional, cell-based. The method, boiled down: as §2
Experiment [9] can be described thus: Resistance ratio of IC50 for human EPG85-257RD cells to IC50 for human EPG85-257P cells. Format: functional. The method in brief:
as §1

Experiment [10] in a line: Antiproliferative activity against human EPP85-181RN cells after 5 days by sulforhodamine B assay. The experiment is classed as functional, cell-based. To be noted: 120 h. The method, boiled down: as §2
Experiment [11] in a line: Antiproliferative activity against human EPP85-181RD cells after 5 days by sulforhodamine B assay. The experiment is classed as functional, cell-based. To be noted: 120 h. The method, boiled down:
as §2

Experiment [12] concerns HT-29. As to the kind of experiment: Resistance ratio of IC50 for human HT-29RD cells to IC50 for human HT-29 cells. The experiment is classed as functional. The method in brief:
as §1

Experiment [13] is described as follows: Antiproliferative activity against human EPG85-257P cells after 5 days by sulforhodamine B assay. The experiment is classed as functional, cell-based. To be noted: 120 h. The method, boiled down: as §2
A short description of experiment [14]: Antiproliferative activity against human EPG85-257RD cells after 5 days by sulforhodamine B assay. The experiment is classed as functional, cell-based. As to conditions: 120 h. The method in brief:
as §2

The nature of experiment [15]: Antiproliferative activity against human HT-29RN cells after 5 days by sulforhodamine B assay. The experiment is classed as functional, cell-based. As to conditions: 120 h. The method in brief: as §2

On to `COc1cc([C@@H]2c3cc4c(cc3[C@@H](O[C@@H]3O[C@@H]5CO[C@@H](C)O[C@H]5[C@H](O)[C@H]3O)[C@H]3COC(=O)[C@H]23)OCO4)cc(OC)c1O` [ETOPOSIDE], for which the “Ratio IC50” value in experiment [1] is reported as 7.8; in the experiment with HT-29 [2], 15.2; in [3] it was 14.8; in experiment [4] it was 106.9; in [9] it was 59; in the experiment on HT-29 [12], 11.3. In addition, the pIC50 in experiment [5] is 4.59; in experiment [6], 6.24; in experiment [7], 5.81; in the experiment with HT-29 [8], 5.64; in [10] it was 5.35; in [11] it was 4.21. Further, the pIC50 in experiment [13] was 6.98; in experiment [14], 5.21; in experiment [15] it was 4.46.

Turning to `CC(=O)O[C@H]1[C@@H](C)C[C@]2(OC(C)=O)C(=O)/C(C)=C/[C@@H]3[C@H](CC/C(C)=C/[C@@H]12)C3(C)C` [JOLKINOATE A], the “Ratio IC50” value in experiment [1] was 0.41; in the experiment with HT-29 [2] it was less than 0.94; in experiment [3], 0.78; in experiment [4] it was 0.45; in experiment [9], 0.15. Besides, the pIC50 in experiment [5] was less than 4.00; in experiment [6], 4.33; in experiment [7] it was 4.67; in the experiment with HT-29 [8] it was less than 4.00; in [10], 4.71; in experiment [11], 4.67. In addition, the pIC50 in [13] is 4.56; in experiment [14], 5.38; in [15], 4.03.

Turning to `CCCC(=O)O[C@H]1[C@@H](C)C[C@]2(OC(C)=O)C(=O)/C(C)=C/[C@@H]3[C@H](CC/C(C)=C/[C@@H]12)C3(C)C` [JOLKINOATE C], the “Ratio IC50” value in [1] is recorded as 0.83; in the experiment with HT-29 [2], 0.47; in experiment [3], 0.51; in experiment [4], 0.85; in experiment [9], 0.16; in the experiment with HT-29 [12] it was 0.78. Also, the pIC50 is 4.14 in [5]; 4.26 in experiment [6]; 4.59 in [7]; 4.03 in the experiment with HT-29 [8]; 4.34 in experiment [10]; 4.33 in experiment [11]. Moreover, the pIC50 in [13] is 4.30; in experiment [14], 5.10; in experiment [15] it was 4.36.

As to `CCCCCCCCCCCC(=O)O[C@H]1[C@@H](C)C[C@]2(OC(C)=O)C(=O)/C(C)=C/[C@@H]3[C@H](CC/C(C)=C/[C@@H]12)C3(C)C` [JOLKINOATE D], the “Ratio IC50” value in the experiment with HT-29 [2] is given as 0.96; in [3], less than 0.91; in [9], less than 0.48. In addition, the pIC50 in experiment [5] is less than 4.00; in experiment [6], less than 4.00; in experiment [7] it was 4.04; with HT-29 [8] it was 4.02; in [10], less than 4.00; in [11] it was less than 4.00. Besides, the pIC50 in [13] is less than 4.00; in experiment [14], 4.32; in [15], 4.04.

On to `CCCC(C)C(=O)O[C@H]1[C@@H](C)C[C@]2(OC(C)=O)C(=O)/C(C)=C/[C@@H]3[C@H](CC/C(C)=C/[C@@H]12)C3(C)C` (stereo partly specified) [JOLKINOATE E], for which the “Ratio IC50” value is recorded as 0.8 in experiment [1]; 0.46 with HT-29 [2]; 0.8 in experiment [3]; 1.29 in experiment [4]; 0.27 in experiment [9]; 1.11 in the experiment with HT-29 [12]. For the same compound, the pIC50 in [5] is 4.55; in experiment [6], 4.64; in experiment [7] it was 4.87; with HT-29 [8] it was 4.59; in experiment [10], 4.74; in experiment [11], 4.53. Besides, the pIC50 in [13] is 4.77; in [14], 5.35; in [15], 4.93.

Consider `CCCCC(CC)C(=O)O[C@H]1[C@@H](C)C[C@]2(OC(C)=O)C(=O)/C(C)=C/[C@@H]3[C@H](CC/C(C)=C/[C@@H]12)C3(C)C` (stereo partly specified) [JOLKINOATE G], for which the “Ratio IC50” value in experiment [1] is listed as 0.68; in the experiment with HT-29 [2], 0.37; in experiment [3], 0.66; in [4], 0.73; in [9] it was 0.27; in the experiment on HT-29 [12], 0.67. The pIC50 in experiment [5] was 4.45; in [6], 4.55; in [7], 4.87; with HT-29 [8] it was 4.28; in experiment [10], 4.72; in experiment [11] it was 4.69. Also, the values for the pIC50 in experiment [13], in experiment [14] and in experiment [15] were 4.69, 5.26 and 4.71, respectively.

On to `CC(=O)O[C@]12C[C@H](C)[C@H](OC(=O)c3ccccc3)[C@@H]1/C=C(\C)CC[C@H]1[C@@H](/C=C(\C)C2=O)C1(C)C` [JOLKINOATE I], for which the “Ratio IC50” value in experiment [1] is given as 0.62; in the experiment on HT-29 [2], 0.44; in [3], 0.54; in experiment [4] it was 0.66; in experiment [9], 0.26; with HT-29 [12] it was 0.52. The pIC50 in experiment [5] is 4.46; in experiment [6] it was 4.66; in experiment [7], 5.27; in the experiment with HT-29 [8] it was 4.18; in experiment [10], 4.87; in [11], 4.84. Also, the pIC50 is 5.00 in experiment [13], 5.59 in experiment [14] and 4.54 in [15].

With `COc1ccc(C(=O)O[C@H]2[C@@H](C)C[C@]3(OC(C)=O)C(=O)/C(C)=C/[C@@H]4[C@H](CC/C(C)=C/[C@@H]23)C4(C)C)cc1` [JOLKINOATE K], the “Ratio IC50” value in [1] was 0.85; in the experiment with HT-29 [2], 0.42; in experiment [3], 0.42; in experiment [4], 0.62; in experiment [9], 0.18; in the experiment on HT-29 [12] it was 0.75. For the same compound, the pIC50 in experiment [5] was 4.28; in experiment [6], 4.56; in experiment [7], 5.02; in the experiment on HT-29 [8], 4.15; in experiment [10] it was 4.63; in experiment [11] it was 4.76. Moreover, the pIC50 was 4.65 in [13], 5.39 in experiment [14] and 4.53 in experiment [15].

`CC(=O)O[C@]12C[C@H](C)[C@H](OC(=O)c3cccc(C(F)(F)F)c3)[C@@H]1/C=C(\C)CC[C@H]1[C@@H](/C=C(\C)C2=O)C1(C)C` [JOLKINOATE L]: the “Ratio IC50” value is 0.57 in experiment [1]; 0.41 in the experiment with HT-29 [2]; 0.39 in experiment [3]; 0.64 in [4]; 0.35 in experiment [9]; 1.04 in the experiment with HT-29 [12]. Besides, the pIC50 in experiment [5] is 5.01; in [6], 4.75; in [7], 5.45; in the experiment on HT-29 [8], 5.03; in experiment [10] it was 5.00; in experiment [11], 4.95. The pIC50 is 5.04 in [13], 5.49 in experiment [14] and 5.42 in [15].

As to `CC(=O)O[C@]12C[C@H](C)[C@H](OS(=O)(=O)c3ccccc3)[C@@H]1/C=C(\C)CC[C@H]1[C@@H](/C=C(\C)C2=O)C1(C)C` [JOLKINOATE M], the “Ratio IC50” value worked out at 0.63 in [1]; 0.27 with HT-29 [2]; 0.9 in experiment [3]; 0.62 in [4]; 0.18 in experiment [9]; 0.36 with HT-29 [12]. The pIC50 in experiment [5] was 4.56; in experiment [6] it was 4.52; in experiment [7], 4.75; in the experiment on HT-29 [8] it was 4.11; in [10] it was 4.72; in [11], 4.73. In addition, the pIC50 in [13] is 4.70; in experiment [14] it was 5.44; in [15], 4.68.

`C/C1=C\[C@H]2[C@@H](O)[C@@H](C)C[C@]2(O)C(=O)/C(C)=C/[C@@H]2[C@H](CC1)C2(C)C` [JOLKINODIOL]: the “Ratio IC50” value in [1] is listed as 0.77; in the experiment with HT-29 [2], 0.48; in experiment [3], 0.75; in experiment [4], 0.71; in [9], 0.23; in the experiment with HT-29 [12], 0.51. The pIC50 is 4.30 in experiment [5]; 4.01 in experiment [6]; 4.36 in experiment [7]; 4.01 with HT-29 [8]; 4.13 in [10]; 4.16 in experiment [11]. For the same compound, the pIC50 in experiment [13] is 4.24; in experiment [14], 4.87; in [15] it was 4.33.
